Laboratory results taken from ChEMBL document CHEMBL4411270, “Discovery of Nonquinone Substrates for NAD(P)H: Quinone Oxidoreductase 1 (NQO1) as Effective Intracellular ROS Generators for the Treatment of Drug-Resistant Non-Small-Cell Lung Cancer” (J Med Chem, 2018).
Calls of active or inactive are those of the source. The rule behind the calls is not given here.

Experiments:
[1] = Hepatotoxicity in nude mouse xenografted with human A549/TR cells expressing NQO1 assessed as total protein level at 15 to 30 mg/kg, iv treated every other day for 3 weeks by hematoxylin and eosin staining based optical microscopic analysis; type: toxicity, organism-based; settings: in vivo, 504 h
In short: (§1)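 Nude mice bearing A549/Taxol xenografts given saline, 15 or 30 mg/kg by tail-vein injection every other day, or Taxol 2 mg/kg, for 3 weeks. Mice then euthanized. Major organs examined by H&E staining. Blood collected for biochemistry: TP, ALB, GLB, AST, BUN, LDH.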

[2] = target: NAD(P)H dehydrogenase [quinone] 1 (Homo sapiens) (UniProt P15559); test: Substrate activity at recombinant human NQO1 assessed as reduction in PARP-1 hyperactivation by measuring PAR accumulation at 10 uM by western blot analysis
Chain of NAD(P)H dehydrogenase [quinone] 1 (Homo sapiens) (P15559 whole entry): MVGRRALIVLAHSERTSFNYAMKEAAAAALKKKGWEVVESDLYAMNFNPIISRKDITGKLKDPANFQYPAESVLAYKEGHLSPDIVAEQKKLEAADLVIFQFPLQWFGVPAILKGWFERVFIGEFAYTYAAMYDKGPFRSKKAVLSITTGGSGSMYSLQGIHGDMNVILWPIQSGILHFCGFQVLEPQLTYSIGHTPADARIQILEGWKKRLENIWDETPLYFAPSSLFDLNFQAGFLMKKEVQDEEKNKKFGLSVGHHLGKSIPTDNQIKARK
In short: (§2)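 A549/Taxol cells treated with compound at 10 µM, with or without 50 µM DIC or 10 mM NAC pretreatment, harvested at indicated times; PAR formation by Western blot, plus intracellular ATP and NAD+ levels.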

[3] = target: NAD(P)H dehydrogenase [quinone] 1 (Homo sapiens) (UniProt P15559); test: Substrate activity at recombinant human NQO1 assessed as induction of DNA damage at 10 uM treated post NAC addition and measured after 2 hrs by propidium iodide staining based laser scanning confocal microscopic analysis
In short: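 Comet assay in A549/Taxol cells exposed 2 h to compound (10 µM) or 2 mM H2O2, with or without DIC or NAC pretreatment; comet tail lengths measured in arbitrary units.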

[4] = Cardiotoxicity in nude mouse xenografted with human A549/TR cells expressing NQO1 at 15 to 30 mg/kg, iv treated every other day for 3 weeks by hematoxylin and eosin staining based optical microscopic analysis; type: toxicity, organism-based; settings: in vivo, 504 h; in short: as §1
[5] = Nephrotoxicity in nude mouse xenografted with human A549/TR cells expressing NQO1 at 15 to 30 mg/kg, iv treated every other day for 3 weeks by hematoxylin and eosin staining based optical microscopic analysis; type: toxicity, organism-based; settings: in vivo, 504 h
In short: (§3)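 A549/Taxol xenograft nude mice dosed by tail-vein injection at 15 or 30 mg/kg every other day for three weeks; saline vehicle group. Afterwards mice were euthanized, major organs H&E stained, and blood taken for biochemistry (TP, ALB, GLB, AST, BUN, LDH); tumor tissue assayed for ROS and GSH.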

[6] = Nephrotoxicity in nude mouse xenografted with human A549/TR cells expressing NQO1 assessed as blood urea nitrogen level at 15 to 30 mg/kg, iv treated every other day for 3 weeks […]; type: toxicity, organism-based; settings: in vivo, 504 h; in short: as §3
Mus musculus = test: Reduction of GSH level in nude mouse xenografted with human A549/TR cells expressing NQO1 at 15 to 30 mg/kg, iv treated every other day for 3 weeks; type: functional, organism-based; in short: as §3
A549/TR [7] = test: Induction of apoptosis in human A549/TR cells expressing NQO1 after 24 hrs by Annexin V-FITC/propidium iodide based flow cytometric analysis; type: functional, cell-based
In short: (§4)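 A549/Taxol cells exposed 24 h to 1, 5 or 10 µM. The 10 µM arms included pretreatment with 50 µM dicoumarol or 10 mM N-acetylcysteine. Cells stained with Annexin V-FITC and propidium iodide, and populations quantified by flow cytometry.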

[8] = Selectivity ratio of IC50 for NQO1 deficient human L02 cells to IC50 for human A549/TR cells expressing NQO1; type: toxicity; settings: NQO1-deficient L02 cells and A549/TR cells expressing NQO1, read-out: Ratio IC50
In short: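 MTT assay: cells seeded at 1 x 10^4 cells/mL, attached overnight, exposed to compound (1-100 µM) for 4 h, then fresh medium for 72 h at 37 °C, 5% CO2; MTT 4 h, formazan in DMSO read at 560 nm. IC50 taken; ratio = IC50(L02)/IC50(A549/Taxol); at least three technical replicates.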

[9] = target: NAD(P)H dehydrogenase [quinone] 1 (Homo sapiens) (UniProt P15559); test: Substrate activity at recombinant human NQO1 assessed as reduction in PARP-1 hyperactivation by measuring depletion of NAD+ level at 10 uM measured up to 300 mins; in short: as §2
[10] = Toxicity in nude mouse xenografted with human A549/TR cells expressing NQO1 assessed as damage to spleen at 15 to 30 mg/kg, iv treated every other day for 3 weeks by hematoxylin and eosin staining based optical microscopic analysis; type: organism-based; settings: in vivo, 504 h; in short: as §3
[11] = Toxicity in nude mouse xenografted with human A549/TR cells expressing NQO1 assessed as damage to lung at 15 to 30 mg/kg, iv treated every other day for 3 weeks by hematoxylin and eosin staining based optical microscopic analysis; type: organism-based; settings: in vivo, 504 h; in short: as §3
A549/TR [12] = test: Induction of apoptosis in human A549/TR cells expressing NQO1 assessed as early apoptotic cells at 10 uM treated post DIC addition and measured after 24 hrs by Annexin V-FITC/propidium iodide based flow cytometric analysis (reference value: 0.43%); type: functional; in short: as §4
A549/TR [13] = test: Induction of apoptosis in human A549/TR cells expressing NQO1 assessed as increase in cleaved PARP level up to 10 uM treated post DIC addition by Western blot analysis; type: functional, cell-based
In short: (§5)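 A549/Taxol cells treated with graded concentrations up to 10 µM, with or without pretreatment with 50 µM dicoumarol or 10 mM N-acetylcysteine. Cells then harvested, washed in cold PBS and trypsinized. Lysates probed by Western blot for cleaved PARP and p53.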

A549/TR [14] = test: Induction of apoptosis in human A549/TR cells expressing NQO1 assessed as late apoptotic cells at 10 uM treated post DIC addition and measured after 24 hrs by Annexin V-FITC/propidium iodide based flow cytometric analysis (reference value: 2.49%); type: functional; in short: as §4
A549/TR [15] = test: Induction of apoptosis in human A549/TR cells expressing NQO1 assessed as late apoptotic cells at 10 uM treated post NAC addition and measured after 24 hrs by Annexin V-FITC/propidium iodide based flow cytometric analysis (reference value: 2.49%); type: functional; in short: as §4
A549/TR [16] = test: Induction of apoptosis in human A549/TR cells expressing NQO1 assessed as increase in cleaved p53 level up to 10 uM treated post NAC addition by Western blot analysis; type: functional, cell-based; in short: as §5
[17] = Hepatotoxicity in nude mouse xenografted with human A549/TR cells expressing NQO1 assessed as albumin level at 15 to 30 mg/kg, iv treated every other day for 3 weeks by hematoxylin and eosin staining based optical microscopic analysis; type: toxicity, organism-based; settings: in vivo, 504 h; in short: as §1
A549/TR [18] = test: Induction of apoptosis in human A549/TR cells expressing NQO1 assessed as viable cells at 10 uM treated post DIC addition and measured after 24 hrs by Annexin V-FITC/propidium iodide based flow cytometric analysis (reference value: 93.16%); type: functional; settings: read-out: Activity; in short: as §4
[19] = target: NAD(P)H dehydrogenase [quinone] 1 (Homo sapiens) (UniProt P15559); test: Substrate activity at DIC pretreated recombinant human NQO1 assessed as reduction in PARP-1 hyperactivation by measuring depletion of ATP level at 10 uM measured up to 300 mins; in short: as §2
[20] = target: NAD(P)H dehydrogenase [quinone] 1 (Homo sapiens) (UniProt P15559); test: Substrate activity at recombinant human NQO1 assessed as induction of ROS generation at 1 to 10 uM treated post NAC addition and measured after 3 hrs by DCF-DA staining based fluorescence laser scanning confocal microscopic analysis
In short: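 A549/Taxol cells seeded at 1 x 10^6 per well, grown 24 h, treated with compound at 1 and 10 µM for 3 h (± pretreatment with 50 µM DIC or 10 mM NAC), loaded with 10 µM DCFH-DA 30 min at 37 °C, fixed in 4% formaldehyde 20 min, PBS washed, imaged by laser scanning confocal microscopy.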

N#Cc1nc2c(nc1C#N)-c1cc(F)c(F)cc1C2=O
Activity [1]: Non-Toxic | Activity [2]: Active | Activity [3]: inactive | Activity [4]: Non-Toxic | Activity [5]: Non-Toxic | Activity [6]: Non-Toxic | Activity (Mus musculus): Active | Activity (A549/TR [7]): Dose-dependent effect | selectivity ratio [8]: 50.3 | Activity [9]: Active | Activity [10]: Non-Toxic | Activity [11]: Non-Toxic | Activity (A549/TR [12]): 7.01% | Activity (A549/TR [13]): Active | Activity (A549/TR [14]): 4.64% | Activity (A549/TR [15]): 2.11% | Activity (A549/TR [16]): Active | Activity [17]: Non-Toxic | viability at 10 µM (A549/TR [18]): 73.7% | Activity [19]: inactive | Activity [20]: inactive
